According to ChEMBL document CHEMBL1129424, “Heterocyclic amides: inhibitors of acyl-CoA:cholesterol O-acyl transferase with hypocholesterolemic activity in several species and antiatherosclerotic activity in the rabbit” (J Med Chem, 1996):

Legend:
[1] = molecular target: T1, Sterol O-acyltransferase 1 (Rattus norvegicus, UniProt O70536); test: Inhibition of Acyl coenzyme A:cholesterol acyltransferase 1 from rat liver microsomes
T1 sequence (O70536 whole entry): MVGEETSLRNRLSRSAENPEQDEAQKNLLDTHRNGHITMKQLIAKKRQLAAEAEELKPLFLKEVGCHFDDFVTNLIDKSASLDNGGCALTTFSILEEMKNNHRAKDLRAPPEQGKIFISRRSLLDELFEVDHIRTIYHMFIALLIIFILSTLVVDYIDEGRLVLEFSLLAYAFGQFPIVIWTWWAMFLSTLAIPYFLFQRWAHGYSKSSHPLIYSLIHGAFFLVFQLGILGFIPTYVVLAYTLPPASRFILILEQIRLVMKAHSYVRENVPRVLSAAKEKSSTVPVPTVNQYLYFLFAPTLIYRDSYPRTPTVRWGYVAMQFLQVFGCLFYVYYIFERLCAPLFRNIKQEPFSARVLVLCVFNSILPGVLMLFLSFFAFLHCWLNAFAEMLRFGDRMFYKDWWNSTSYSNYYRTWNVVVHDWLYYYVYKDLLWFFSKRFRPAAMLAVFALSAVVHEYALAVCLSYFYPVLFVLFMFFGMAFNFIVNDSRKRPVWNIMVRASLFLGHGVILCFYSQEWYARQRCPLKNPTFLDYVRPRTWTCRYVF
Procedure, shortened: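 Microsomes isolated from livers of cholesterol-fed rats were incubated with compound and [1-14C]oleoyl-CoA to measure ACAT inhibition; IC50 reported in μM.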

Rattus norvegicus [2] = test: Percent change in total cholesterol in the acute cholesterol-fed rat model (APCC) of hypercholesterolemia at 30 mg/Kg; assay type: functional
Procedure, shortened: (§1)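 Acute rat model: compound given by gavage at 30 or 3 mg/kg in 1.5% carboxymethylcellulose/0.2% Tween-20 in water (3-4 pm). Rats then fed overnight a diet with 5.5% peanut oil, 1.5% cholesterol, 0.5% cholic acid. Result is percent decrease in plasma total cholesterol versus controls.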

[3] = molecular target: T2, Sterol O-acyltransferase 1 (Rattus norvegicus) (UniProt O70536); test: Inhibition of rat liver microsomal Acyl coenzyme A:cholesterol acyltransferase 1 from rabbit plasma after an oral dose of 25 mg/kg; assay type: cell-free
T2 sequence (whole entry): T1 sequence (O70536 whole entry)
Procedure, shortened: (§2)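 Male New Zealand white rabbits conditioned to meal feeding for 1 week, then given a meal containing drug at 25 mg/kg in 3% peanut oil/3% coconut oil vehicle. Plasma was sampled at 0, 1, 2 and 4 h and extracted into hexane, then redissolved in chloroform/methanol (2:1). It was assayed for liver microsomal ACAT inhibition against standards of compound spiked into rabbit plasma in DMSO.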

Rattus norvegicus [4] = test: Percent change in total cholesterol in the acute cholesterol-fed rat model (APCC) of hypercholesterolemia at 3 mg/Kg; assay type: functional; procedure, shortened: as §1
[5] = Acyl coenzyme A:cholesterol acyltransferase inhibition in cell culture measured in murine IC-21 macrophages.
Procedure, shortened: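 Murine IC-21 macrophages preincubated 16 h in serum-free DMEM with albumin (20 μM) and phosphatidylserine/cholesterol vesicles; then compound in DMSO for 1 h, then 14C-sodium oleate added for 4 more h. Lipids extracted in hexane/2-propanol with [14C]cholesterol internal standard; neutral lipids separated by TLC, phosphorimaged; protein by Lowry. IC50 is the concentration giving 50% inhibition.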

Oryctolagus cuniculus [6] = test: Percent change in lesion coverage relative to control in the thoracic aorta at dose 25 mg/Kg in rabbits; assay type: functional
Procedure, shortened: (§3)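 Injured cholesterol-fed rabbits: diet of 0.5% cholesterol, 3% peanut oil, 3% coconut oil for 9 weeks (1 week before, 8 weeks after surgery), producing thoracic aortic and iliac-femoral lesions. Doses 1, 5 or 25 mg/kg. Thoracic aortic lesion coverage, plasma total cholesterol and triglycerides given as percent change versus control; Student's t-test, p < 0.05.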

Oryctolagus cuniculus [7] = test: Percent change in plasma triglyceride levels at dose 25 mg/Kg in rabbits; assay type: functional; procedure, shortened: as §3
Oryctolagus cuniculus [8] = test: Percent change in plasma total cholesterol at dose 25 mg/Kg in rabbits; assay type: functional; procedure, shortened: as §3
Rattus norvegicus [9] = organism: Rattus norvegicus; test: Compound was tested for the percent change in total cholesterol (TC) by chronic rat model; assay type: functional
Oryctolagus cuniculus [10] = test: Percent change in plasma triglyceride levels at dose 1 mg/Kg in rabbits; assay type: functional; procedure, shortened: as §3
Canis familiaris = test: CDOG represents the C-fed female Beagle dog model, data expressed as percent change in TC relative to untreated controls at compound concentration of 10 mg/Kg; assay type: functional, Canis lupus familiaris
Procedure, shortened: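 Cholesterol-fed female Beagle dogs given bulk drug in capsules daily before meals for 1 week at 10 mg/kg. Plasma total cholesterol compared before and after treatment.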

Oryctolagus cuniculus [11] = test: Percent change in lesion coverage relative to control in the thoracic aorta at dose 5 mg/Kg in rabbits; assay type: functional; procedure, shortened: as §3
Oryctolagus cuniculus [12] = test: Percent change in plasma total cholesterol at dose 5 mg/Kg in rabbits; assay type: functional; procedure, shortened: as §3
Oryctolagus cuniculus [13] = test: Percent change in lesion coverage relative to control in the thoracic aorta at dose 1 mg/Kg in rabbits; assay type: functional; procedure, shortened: as §3
[14] = molecular target: T2, Sterol O-acyltransferase 1 (Rattus norvegicus); test: Compound at 1 mg/Kg was tested for the inhibition of rat liver microsomal Acyl coenzyme A:cholesterol acyltransferase 1 in plasma drawn from chow fed rabbits; assay type: cell-free
[15] = molecular target: T2, Sterol O-acyltransferase 1 (Rattus norvegicus); test: Compound at 5 mg/Kg was tested for the inhibition of rat liver microsomal Acyl coenzyme A:cholesterol acyltransferase 1 in plasma drawn from chow fed rabbits; assay type: cell-free
Oryctolagus cuniculus [16] = test: Percent change in plasma triglyceride levels at dose 5 mg/Kg in rabbits; assay type: functional; procedure, shortened: as §3
[17] = molecular target: T2, Sterol O-acyltransferase 1 (Rattus norvegicus); test: Compound at 25 mg/Kg was tested for the inhibition of rat liver microsomal Acyl coenzyme A:cholesterol acyltransferase 1 in plasma drawn from chow fed rabbits; assay type: cell-free; procedure, shortened: as §2
Oryctolagus cuniculus [18] = test: Percent change in plasma total cholesterol at dose 1 mg/Kg in rabbits; assay type: functional; procedure, shortened: as §3
Oryctolagus cuniculus [19] = test: Percent change in TC relative to untreated controls at 5 mg/Kg in cholesterol fed rabbits (CFR)

Row | SMILES | IC50 [1] | DeltaTC (Rattus norvegicus [2]) | inhibition [3] | DeltaTC (Rattus norvegicus [4]) | IC50 [5] | also measured
1 | CCCCCCCCCCCCc1cc(C2(C(=O)Nc3c(OC)cc(OC)cc3OC)CCCC2)no1 | 100 nM | -29% | – | – | – | –
2 | CCCCCCCCCCCCc1cn(C(C(=O)Nc2c(OC)cc(OC)cc2OC)c2ccccc2)nn1 (centres undefined) | 22 nM | -69% | 12% | -66% | 54 nM | –
3 | CCCCCCCCCCC(C)(C)C(=O)Nc1c(OC)cc(OC)cc1OC [CL-976] | – | – | – | – | – | Activity (Oryctolagus cuniculus [6]): -41%; DeltaTC (Oryctolagus cuniculus [7]): -7%; DeltaTC (Oryctolagus cuniculus [8]): -24%
4 | CCCCCCCCCCCCc1nnc(C(C(=O)Nc2c(OC)cc(OC)cc2OC)c2ccccc2)o1 (centres undefined) | 17 nM | -57% | 21% | -64% | 48 nM | CPCC (Rattus norvegicus [9]): -39
5 | CCCCCCCCCCCCc1cc(C(C(=O)Nc2c(OC)cc(OC)cc2OC)c2ccccc2)no1 (centres undefined) | 22 nM | -72% | 92% | -50% | 310 nM | DeltaTC (Oryctolagus cuniculus [10]): 24%; CDOG (Canis familiaris): -44; Activity (Oryctolagus cuniculus [11]): -29%; DeltaTC (Oryctolagus cuniculus [12]): -27%; Activity (Oryctolagus cuniculus [13]): -20%; inhibition [14]: 0%; Activity (Oryctolagus cuniculus [6]): -36%; inhibition [15]: 68%; DeltaTG (Oryctolagus cuniculus [16]): 66%; CPCC (Rattus norvegicus [9]): -61; inhibition [17]: 92%; DeltaTC (Oryctolagus cuniculus [18]): -17%; DeltaTC (Oryctolagus cuniculus [19]): -66%; DeltaTC (Oryctolagus cuniculus [7]): 157%; DeltaTC (Oryctolagus cuniculus [8]): -27%
6 | CCCCCCCCCCCCc1cc(C(C(=O)Nc2ccc(F)cc2F)c2ccccc2)no1 (centres undefined) | 100 nM | -29% | – | – | – | –
7 | CCCCCCCCCCCCc1cc(C(C(=O)Nc2c(C(C)C)cccc2C(C)C)c2ccccc2)on1 (centres undefined) | 19 nM | -52% | – | -10% | – | –
8 | CCCCCCCCCCCCc1nnc(C(C(=O)Nc2c(C(C)C)cccc2C(C)C)c2ccccc2)o1 (centres undefined) | 14 nM | -64% | – | -23% | – | –
